This is one part of a sample in which hits are shown more often than they occur.
L major viab – reduces viability of Leishmania major promastigotes; resazurin fluorescence viability; inhibition, % at 10 µM; 200,000 tested, 9% active; AID 1063; in the data active = inhibition above about 50%;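 note: promastigotes grown with compound for 44 hours at 28 °C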
UPR XBP1 act – activators of adaptive arm of unfolded protein response (XBP1) | 330,000 tested, 0.33% active | AID 463104 | CHO-XBP1 luciferase reporter, IRE1-XBP1 UPR activation, luminescence; percent of tunicamycin response, DMSO as zero | activation, % at 20 µM;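 active = versus positive control, 20 µM dose yields 30% or more activation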;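 note: 100% = tunicamycin at 10 µg/mL and 0% = DMSO only wells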
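Assay system: CHO-XBP1 luciferase reporter cells; Schedule: 6 h treatment, 37 °C; Detection: glow luminescence from Steady-Glo reagent; Benchmarks: high control tunicamycin 10 µg/mL final, low control DMSO vehicle only.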
Dynein cargo inh – blocks dynein driven cargo transport along microtubules | 220,000 tested, 0.47% active | 3617.4 mouse cells, GR-EGFP nuclear translocation imaging; test concentration mostly 20 µM; stimulated with dexamethasone, 1 µM; hits give low values | z-score, hits read low;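 active = plate z-score of nuclear minus cytoplasmic receptor signal below a set negative limit, without overly bright fluorescence or cell loss, cut at about -3.5 in these data, passing the limit was not always enough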;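 note: z-score of nuclear minus cytoplasmic ring GR-EGFP intensity difference per well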
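Buffer or medium: tet-free medium with charcoal-stripped serum / Also added: dexamethasone agonist, 1.0 µM final, for 30 min / Timing: induction 48 h, compound 1 h, agonist 30 min / Measured by: high-content fluorescence imaging after fixation / Read-out: nuclear-to-cytoplasmic GR-EGFP distribution per well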
T cruzi repl – T. cruzi replication inhibition. T. cruzi beta-gal in NIH3T3, luminescence, 90 h. inhibition, % (concentration not given with the values). 300,000 tested, 1.4% active. AID 1885;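 active = mean inhibition across valid replicates above about 55%, limit read from the data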;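 note: signal also drops with host cell toxicity which is not excluded here; 0% = plate median of DMSO wells and 100% = zero luminescence signal; higher percent means less beta-gal luminescence so fewer parasites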
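System: NIH/3T3 fibroblasts plus reporter T. cruzi. Medium: DMEM plus 2% FBS. Probe or stimulus: 5000 reporter trypomastigotes per well. Compound: single 50 nL compound addition per well in DMSO. Incubation: co-culture of at least 90 h after 3 h attachment. Detection: GalScreen β-gal luminescence, detergent lysis, 60 min. Evaluation: parasite load inhibition, %.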
CHOP inhibitor – inhibitors of CHOP induction in ER stress response | AID 2732 | inhibition, % at 10 µM | CHO-K1 CHOP-promoter luciferase, tunicamycin-induced, 15-18 h | 220,000 tested, 3.8% active;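 active = compounds that reduced the stress-induced luciferase reporter signal by more than about 70% of percent inhibition, limit read from the data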;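 note: 0% = tunicamycin plus vehicle and 100% = wells without tunicamycin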
UPR CHOP act – apoptotic UPR (CHOP) activation; CHO-CHOP luciferase reporter, luminescence; percent of tunicamycin response over DMSO baseline; activation, % at 10 µM; 330,000 tested, 0.34% active; AID 449763;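 active = at 10 µM dose, activation of 40% or more, normalized to positive control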;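 note: 100% = tunicamycin at 10 µg/mL and 0% = DMSO alone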
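Assay system: CHO-CHOP cells, stable luciferase reporter of PERK-eIF2a-CHOP signalling / Buffer or medium: F12 plus 10% serum / Compound dosing: one dose, 10 µM in 0.5% DMSO / Times: 6 h compound treatment, 37 °C / Technique: luciferase luminescence / Read-out: % reporter activation, DMSO baseline versus tunicamycin full activation / Benchmarks: tunicamycin and DMSO controls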
Starred values were filed as active, the others as inactive; . = no result given.

SMILES	L major viab	UPR XBP1 act	Dynein cargo inh	T cruzi repl	CHOP inhibitor	UPR CHOP act
Cc1ccc(-n2nc(C)c3c(C)c(CCC(=O)Nc4ccc(CN5CCCC5)cc4)c(C)nc32)cc1	.	10	13	72*	-10	4
Cc1c(C(=O)N2CCN(Cc3ccc4c(c3)OCO4)CC2)sc2ncnc(N3CCN(c4ccccc4F)CC3)c12	.	3	.	64*	.	2
O=C(NCc1nc2ccccc2[nH]1)C1=C[C@H](c2ccccc2)C[C@H](OCc2ccc(CO)cc2)O1	14	1	0.13	18	21	1
COc1cc(CNn2cn[nH]c2=S)cc(Br)c1OCc1ccccc1F	9	-2	-1.6	6	-4	0
O=C(Cn1cc2c(n1)CCCCC2)NC1CCN(Cc2ccccc2)CC1	83*	-4	-0.09	16	32	1
O=C(/C=C/c1cn(CC(O)CN2CCCCC2)c2ccccc12)c1cccs1 (configuration not stated)	99*	.	-0.64	4	28	.
Cc1ccc(OCC(=O)N2N=C(c3ccc(Cl)cc3)CC2c2ccco2)c([N+](=O)[O-])n1 (configuration not stated)	30	-2	-0.13	26	9	1
Clc1ccc(/C=C/c2ncc[nH]2)c(Cl)c1	.	-1	.	48	.	8
CCSc1ccc2cc(OC)ccc2[n+]1CC	84*	0	0.86	55*	4	0
CC(=O)c1cccc(CN2CCN(Cc3ccccc3)C(CCO)C2)c1 (configuration not stated)	18	-1	-0.24	11	8	0
CCCCOC1(c2ccccc2)OC(=O)c2ccccc21 (configuration not stated)	-5	-3	-0.12	-21	81*	2
COCCSc1ccccc1C(=O)NCc1cccnc1	0	3	-0.29	1	0	-1
C=CCN(CC=C)CCOc1cccc2ccccc12	62*	1	-0.66	2	76*	2
CCOC(=O)c1cc2nc(Nc3ccc(OC)cc3)sc2s1	-3	-3	0.38	28	70*	4
O=C(COc1ccccc1)N1CCN=C1SCc1cccnc1	65*	-1	1.1	-2	-11	-2
N#C/C(=C/c1ccc(Oc2ccc([N+](=O)[O-])cn2)cc1)C(=O)N1CCOCC1	66*	-2	-0.44	-2	-16	0
COc1cc(NC(=O)COc2ccc(-n3ccnc3)cc2)cc(OC)c1	15	-2	0.32	-4	24	0
CCc1ccccc1S(=O)(=O)Cc1ccc(C(=O)NCc2ccc3c(c2)OCO3)o1	8	-2	-0.89	21	87*	0
CCCCCCc1cc2cc(C(=O)NCc3ccccc3)c(=N)oc2cc1O	-6	11	-1.1	-5	4	9
COc1ccc(C)cc1S(=O)(=O)Nc1cccc(Cl)c1	99*	-4	0.9	7	65	-1
COc1ccc(OC)c(CCNC(=O)Cn2nc(C)c3c(C)n(-c4ccc(C)cc4)nc3c2=O)c1	.	-4	.	-1	.	2
CSc1cccc(NC(=S)N2CCC(N(C)C3CCCC3)CC2)c1	85*	2	-0.3	-9	-20	-2
Cc1cccc(N2CCN(S(=O)(=O)c3cccc4nonc34)CC2)c1C	-1	-1	-0.69	10	73*	-2
O=C(CNc1ccccc1)N/N=C/c1cc([N+](=O)[O-])ccc1N1CCCC1	-1	-4	-0.065	5	73*	-3
COc1ccc(/C=C/C(=O)NCC2COc3ccccc3O2)cc1OC (configuration not stated)	-5	2	1.2	15	9	0
SMILES	L major viab	UPR XBP1 act	Dynein cargo inh	T cruzi repl	CHOP inhibitor	UPR CHOP act
Cc1c(Br)c([N+](=O)[O-])nn1CCCC(=O)N1CCN(c2ccccc2)CC1	70*	-1	0.062	15	2	2
COc1cc2c(cc1NC(=O)/C=C/c1ccccc1)oc1ccccc12	10	3	-0.073	28	-22	-1
CCOc1cc(NC(=S)Nc2ccccc2)c(OCC)cc1NC(=O)c1ccccc1	88*	-1	-0.78	30	38	2
Cc1nn(S(=O)(=O)c2ccc([N+](=O)[O-])cc2)c(C)c1Sc1ccccc1	-6	3	-0.066	64*	.	3
Cc1ccccc1NC(=O)c1sc2nc3c(c(-c4ccco4)c2c1N)CCC3	-2	0	-1.8	37	11	1
Cc1ccccc1NC(=S)NCc1ccccc1	59*	-1	1.1	-15	-3	-1
O=C(NCCc1ccccn1)c1ccc(OC2CCN(CCc3ccccc3)CC2)cc1	.	-5	.	16	.	0
C/C(=N\NC(=S)NC1CCCCC1)c1cccc(C(F)(F)F)c1	.	-1	1.8	42	69	0
Cc1ccc(C(=O)NCC(=O)OCC(=O)NC2CCS(=O)(=O)C2)cc1C (configuration not stated)	52*	-2	-0.11	-8	10	1
c1ccc(-c2csc3ncnc(NCCCN4CCOCC4)c23)cc1	6	8	0.0064	7	6	1
Cn1cnnc1SCC(=O)NC1CC1	.	-4	.	.	.	-1
COc1cc(/C=C/C(=O)OCC(=O)N2CCc3ccccc3C2)ccc1O	76*	-1	-0.42	-2	44	1
C=CCc1ccc(OCCCOc2ccc(C)cc2OC)c(OC)c1	-1	0	-0.33	0	39	0
CCOc1ccc(N2CC(C(=O)NNC(=O)c3ccc(Br)cc3)CC2=O)cc1 (configuration not stated)	.	-3	.	4	.	-1
COc1cc(CN(C)CCc2ccccn2)cc(OC)c1OC	-10	-3	-1.1	14	23	-2
O=C(NCc1ccco1)c1ccccc1SCC(=O)N1CCCC1	.	2	.	.	.	1
CC1(CCC(=O)N2CCCC(Nc3ccc(F)cc3)C2)CC1 (configuration not stated)	.	-3	.	-5	.	0
Cc1cc(C)c(S(=O)(=O)NNC(=O)C2CCN(Cc3ccccc3)CC2)c(C)c1	91*	1	-0.66	2	30	1
